# rCAG RNA binder = binders of r(CAG) RNA repeats, primary screen, biochemical, fluorescence. r(CAG) RNA repeat, TO-PRO-1 dye displacement fluorescence. inhibition, % at 3 µM. 370,000 tested, 1.3% active. AID 651821, 2012;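 active = inhibition above the plate cutoff, the mean of all test compounds on that plate plus 3 SD, cut at about 35% in these data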;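 note: higher means more dye released from RNA so lower well fluorescence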
# NadD block = inhibitors of S. aureus NadD, primary screen, biochemical, colorimetric, uHTS | Nicotinate-nucleotide adenylyltransferase NadD (Staphylococcus aureus N315) | AID 602399, 2012 | 360,000 tested, 0.78% active | inhibition, % at 20 µM | purified NadD enzyme, colorimetric absorbance read-out; in the data active = inhibition above about 26%
# ASAP1 inh = inhibitors of human ASAP1 ArfGAP activity, primary screen, biochemical, fluorescence polarization; inhibition, % at 16.5 µM; ASAP1-stimulated ARF1 GTP hydrolysis, GDP FP detection; Arf-GAP with SH3 domain, ANK repeat and PH domain-containing protein 1 (Homo sapiens), …; 360,000 tested, 0.19% active; in the data active = inhibition above about 25%
# ARFGAP1 inh = inhibitors of rat ARFGAP1 GAP activity, primary screen, biochemical, fluorescence polarization, GDP tracer | Arfgap1-stimulated ARF1 GTP hydrolysis, GDP FP detection | 360,000 tested, 0.26% active | inhibition, % at 16.5 µM;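 active = inhibition above a per-plate limit, mean inhibition of low control wells plus 3 SD, cut at about 25% in these data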
# Target sequence (Q62848 1-136 limits assumed): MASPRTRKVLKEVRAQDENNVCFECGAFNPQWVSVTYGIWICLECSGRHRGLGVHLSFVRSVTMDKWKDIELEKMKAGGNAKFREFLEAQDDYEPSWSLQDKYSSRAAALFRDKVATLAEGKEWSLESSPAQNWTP
#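 material = rat Arfgap1 catalytic domain, aa 1-136 | also added = human ARF1(Δ1-17)-GTP substrate | compound dosing = one concentration, 16.5 µM, DMSO 1.26% | times = GTP hydrolysis reaction 2 h at 25 °C | measured by = FP, GDP Alexa 633 tracer displaced from anti-GDP antibody, 620/688 nm | evaluation = percent inhibition of Arfgap1-stimulated GTP hydrolysis | replication = single well per compound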
# ASAP1 inh confirm = ASAP1 GAP activity inhibitors, confirmation, biochemical, fluorescence polarization, human, triplicate; 620 tested, 37% active; inhibition, % at 16.5 µM; AID 624431, 2012; ASAP1-stimulated Arf1 GTPase, GDP fluorescence polarization; shares compounds with ASAP1 inh;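 active = mean inhibition over triplicates exceeds the hit threshold derived for the earlier primary screening run, cut at about 25% in these data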
# Hits are given with their value; – = inactive; · = no result given. Shown are actives, neighbours in structure and some others; about 2.2% of the full set was active somewhere.
SMILES,rCAG RNA binder,NadD block,ASAP1 inh,ARFGAP1 inh,ASAP1 inh confirm
O=C(COc1cccc(Cl)c1)NNC(=S)Nc1ccccc1,–,–,–,–,·
CC(N)c1csc(Nc2ccc(S(C)(=O)=O)cc2)n1 (centres undefined),–,–,–,–,·
O=C(NC1CCCCN(Cc2cccc(F)c2)C1=O)c1cccc(F)c1 (centres undefined),–,·,·,·,·
CC(Cc1cccs1)NC(=S)Nc1ccc(Cl)cc1 (centres undefined),–,–,29,–,–
C=CCN(c1ccccc1OC)S(=O)(=O)c1cccc(C(=O)OCC(=O)N2CCOCC2)c1,–,–,76,–,–
CCCCNS(=O)(=O)/C=C/c1cc(C)ccc1CNC(=O)OC(C)(C)C,–,·,·,·,·
O=C(Nc1ccc2ccccc2c1)C(=O)C1C(=O)Nc2ccccc21 (centres undefined),–,·,25,–,–
COc1ccc(Cl)cc1NC(=O)COC(=O)c1cc(C)oc1C,–,–,25,–,–
CC1(C)CC(CCC(=O)Nc2ccc(S(N)(=O)=O)cc2)C(=O)O1 (centres undefined),–,–,25,–,–
C[C@@H]1CCN(C2CC2)S(=O)(=O)c2c(cccc2N2CCC[C@@H]2CO)O1,–,·,·,·,·
CCCCN(CCO)CCCC,–,–,–,–,·
CC(O)C(=O)N/N=C/c1cccc2ccccc12 (centres undefined),–,–,–,–,·
O=C(Nc1cccs1)OC1CC2CC1[C@H]1CCCCN1C2 (some centres undefined),–,·,·,·,·
COc1ccc(C(=O)Nc2ccc(Cl)cc2C(=O)NCc2ccco2)cc1,–,–,27,–,–
CCCc1nc2ccc(NC(C)=O)cc2c(=O)n1Cc1ccc(Cl)cc1,–,–,28,–,–
COC(=O)c1cc2c(c3c4cc(OC)ccc4n(S(=O)(=O)c4ccc(F)cc4)c13)C(=O)N(CC(C)C)C2,–,·,–,–,·
Cc1cccnc1C1=NOC(Cc2ccccc2)C(=O)N1Cc1ccccc1F (centres undefined),–,–,26,–,–
Cc1ccc(NC(=O)C(OC(=O)c2ccc(NC(N)=O)cc2)c2ccccc2)cc1Cl (centres undefined),–,–,28,–,–
NC(=O)c1ccc(Nc2nc(C(N)COCc3ccccc3)cs2)cc1 (centres undefined),–,–,–,–,·
Nc1ccc(N2CCCCC2)c2nonc12,–,–,25,–,–
CCC(=O)c1ccc(OC(=O)C2CCN(C3=NS(=O)(=O)c4ccccc43)CC2)cc1,–,–,27,–,–
CCOc1ccc(NC(=O)CN(C)C(=O)c2cn(-c3ccc(C)cc3)nc2-c2cccc(OC)c2)cc1OCC,–,–,34,–,–
CCN(c1cc(C)cc(C)c1)S(=O)(=O)c1nnc(NC(=O)C(C)C)s1,–,–,–,–,·
Cc1ccc(C(=O)O/N=C/c2c(C)nn(C)c2Cl)cc1,–,–,27,–,–
COCCNc1nc(C)c(C(C)=O)s1,–,–,26,–,–
SMILES,rCAG RNA binder,NadD block,ASAP1 inh,ARFGAP1 inh,ASAP1 inh confirm
COc1ccc(-n2c3nc4ccccc4nc3c3c(=N)oc(C)nc32)cc1,–,–,30,–,–
CCc1ccc(/C=C2/SC(=S)N(CCC(=O)Nc3cccc(C(=O)O)c3)C2=O)cc1,–,–,–,–,·
CCCCCC(=O)Nc1cc(S(=O)(=O)N2CCCCC2)ccc1N1CCCCC1,–,–,–,–,·
COc1cc(-c2cc(NC=O)c3ncc(-c4ccc(C(C)=O)cc4)n3c2)cc(OC)c1OC,–,–,–,–,·
CC(Nc1cccc2ccccc12)C(=O)N/N=C/c1ccc([N+](=O)[O-])cc1 (centres undefined),–,–,26,–,–
CCOc1ccc(/C=N/n2c(-c3ccccc3)n[nH]c2=S)cc1,–,–,–,–,·
O=C(Oc1ccc(Br)cc1)C1CCN(C2=NS(=O)(=O)c3ccccc32)CC1,–,–,25,–,–
C=CCn1c(C(C)n2c(-c3cnccn3)nc3ccccc32)nc2ccccc21 (centres undefined),–,·,–,–,·
O=C(COc1ccc(/C=N/NC(=O)c2cc3ccccc3o2)cc1Br)Nc1ccccc1,–,–,75,–,84
COC(=O)[C@H](C(C)C)N1CCc2nnn(Cc3ccccc3)c2-c2cc(F)ccc2S1(=O)=O,–,·,·,·,·

# Compound activity from PubChem.
